Measurements taken from ChEMBL document CHEMBL1139347, “Total synthesis and cytoprotective properties of dykellic acid” (J Med Chem, 2009).
Values belong to the compound of their own block, whether it stands above or below them. Activity calls are given as the source filed them. The rule behind the calls is not given here.

Experiments:
[1] = test system: U-937; experiment: Cytoprotective activity against 1.5 uM etoposide-induced cell death in human U937 cells pretreated for 5 hrs measured after 24 hrs by cell flow cytometry using propidium iodide staining relative to control; type: functional, cell-based
Outline: (§1)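 U-937 suspension cells preincubated 5 h across a concentration range, then challenged with etoposide (final 1.5 µM) or rotenone (final 5 µM). Death scored 24 h later by propidium iodide staining and flow cytometry. Percent protection derived from live-cell fraction relative to vehicle-only and toxin-only controls. SDM from n = 3, each run in triplicate.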

[2] = molecular target: T1, Caspase-6 (Homo sapiens) (UniProt P55212); experiment: Inhibition of recombinant caspase 6 activity expressed in Escherichia coli BL21 (DE3) assessed as p-nitroaniline release using Ac-VEID-pNA substrate up to 100 uM
T1 sequence (whole entry): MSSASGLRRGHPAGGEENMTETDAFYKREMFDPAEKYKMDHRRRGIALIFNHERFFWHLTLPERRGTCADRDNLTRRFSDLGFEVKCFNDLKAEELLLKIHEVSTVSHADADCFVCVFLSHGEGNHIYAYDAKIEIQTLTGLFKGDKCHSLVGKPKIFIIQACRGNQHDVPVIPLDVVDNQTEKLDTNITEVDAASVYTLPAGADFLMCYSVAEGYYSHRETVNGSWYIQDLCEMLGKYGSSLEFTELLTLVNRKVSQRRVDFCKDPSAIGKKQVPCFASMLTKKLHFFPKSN
Outline: (§2)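 Recombinant purified caspase-3, -6, -7 and -8 were run as full Michaelis-Menten curves (velocity vs substrate concentration) at several test concentrations up to 100 µM. Hydrolytic pNA release was followed from enzyme-specific tetrapeptide substrates: Ac-DEVD-pNA for caspase-3 and -7, Ac-VEID-pNA for caspase-6, Ac-IETD-pNA for caspase-8. Kinetics given as kcat/KM.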

[3] = molecular target: T2, Caspase-3 (Homo sapiens) (UniProt P42574); experiment: Inhibition of recombinant caspase 3 activity expressed in Escherichia coli BL21 (DE3) assessed as p-nitroaniline release using Ac-DEVD-pNA substrate up to 100 uM; outline: as §2
T2 sequence (whole entry): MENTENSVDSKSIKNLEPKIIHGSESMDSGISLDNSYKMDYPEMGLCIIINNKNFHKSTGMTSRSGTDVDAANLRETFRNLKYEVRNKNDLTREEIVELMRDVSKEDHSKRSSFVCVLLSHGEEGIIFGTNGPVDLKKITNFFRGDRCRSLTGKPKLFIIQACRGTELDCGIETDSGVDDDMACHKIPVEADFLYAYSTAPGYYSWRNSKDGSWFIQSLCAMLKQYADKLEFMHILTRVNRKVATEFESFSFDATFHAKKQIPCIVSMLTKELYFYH

[4] = test system: U-937; experiment: Cytoprotective activity against 20 uM rotenone-induced intracellular ROS production in human U937 cells at 100 uM pretreated for 5 hrs by dihydroethidium dye reduction assay; type: functional, cell-based
Outline: (§3)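 U-937 cells exposed 5 h to a range of test concentrations or α-tocopherol (100 µM), then rotenone added (final 20 µM). After 40 min, dichlorodihydrofluorescein diacetate (peroxides) or dihydroethidium (superoxide, forming ethidium) added, and cellular fluorescence read by flow cytometry. Compared with vehicle+rotenone control. SDM from n = 3, each in triplicate.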

[5] = test system: U-937; experiment: Antiapoptotic activity in human U937 cells assessed as reduction of 1.5 uM etoposide-induced caspase-3/7 like activity at 100 nM pretreated for 5 hrs measured after 24 hrs relative to control; type: functional, cell-based
Outline: (§4)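 U-937 cells pretreated 5 h with Z-VAD-fmk (100 nM) or a range of test concentrations, then etoposide added (final 1.5 µM) for 24 h. Cells moved to caspase assay buffer, lysed, and given Ac-DEVD-pNA (final 200 µM). pNA release per minute read at 405 nm. DMSO 1% in all wells. Vehicle+etoposide set to 1.0, vehicle alone set to 0. Triplicate, representative of three experiments.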

[6] = molecular target: T3, Caspase-7 (Homo sapiens) (UniProt P55210); experiment: Inhibition of recombinant caspase 7 activity expressed in Escherichia coli BL21 (DE3) assessed as p-nitroaniline release using Ac-DEVD-pNA substrate up to 100 uM; outline: as §2
T3 sequence (whole entry): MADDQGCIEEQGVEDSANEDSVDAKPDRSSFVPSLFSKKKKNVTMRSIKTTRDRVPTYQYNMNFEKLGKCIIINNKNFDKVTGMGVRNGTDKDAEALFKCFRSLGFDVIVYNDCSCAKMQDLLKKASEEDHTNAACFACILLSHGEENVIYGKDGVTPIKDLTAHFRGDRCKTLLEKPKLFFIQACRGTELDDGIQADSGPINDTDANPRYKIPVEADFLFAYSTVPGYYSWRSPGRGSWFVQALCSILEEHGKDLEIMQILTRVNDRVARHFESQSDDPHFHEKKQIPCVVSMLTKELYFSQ

[7] = test system: U-937; experiment: Cytoprotective activity against 50 uM H2O2-induced cell death in human U937 cells pretreated for 5 hrs measured after 24 hrs by cell flow cytometry using propidium iodide staining relative to control; type: functional, cell-based
Outline: (§5)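 Protection of U-937 cells against H2O2 or MNNG: 5 h preincubation with a range of concentrations before toxin addition, then viability measured after 24 h by propidium iodide staining and flow cytometry. Reported as percent protection versus vehicle-only and toxin-only control cells.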

[8] = test system: U-937; experiment: Cytoprotective activity against 50 uM N-methyl-N'-nitro-N-nitrosoguanidine-induced cell death in human U937 cells pretreated for 5 hrs measured after 24 hrs by cell flow cytometry using propidium iodide staining relative to control; type: functional, cell-based; outline: as §5
[9] = test system: U-937; experiment: Antiapoptotic activity in human U937 cells assessed as reduction of 1.5 uM etoposide-induced caspase-3/7 like activity pretreated for 5 hrs measured after 24 hrs relative to control; type: functional, cell-based; outline: as §4
[10] = molecular target: Caspase-8 (Homo sapiens) (UniProt Q14790); experiment: Inhibition of recombinant caspase 8 activity expressed in Escherichia coli BL21 (DE3) assessed as p-nitroaniline release using Ac-IETD-pNA substrate up to 100 uM; outline: as §2
[11] = test system: U-937; experiment: Cytoprotective activity against 20 uM rotenone-induced intracellular ROS production in human U937 cells at 100 uM pretreated for 5 hrs by 2,7-dichlorodihydrofluorescein dye reduction assay; type: functional, cell-based; outline: as §3
[12] = test system: U-937; experiment: Cytoprotective activity against 5 uM rotenone-induced cell death in human U937 cells pretreated for 5 hrs measured after 24 hrs by cell flow cytometry using propidium iodide staining relative to control; type: functional, cell-based; outline: as §1

Caspase-8 (Homo sapiens), sequence (Q14790 217-374 limits assumed): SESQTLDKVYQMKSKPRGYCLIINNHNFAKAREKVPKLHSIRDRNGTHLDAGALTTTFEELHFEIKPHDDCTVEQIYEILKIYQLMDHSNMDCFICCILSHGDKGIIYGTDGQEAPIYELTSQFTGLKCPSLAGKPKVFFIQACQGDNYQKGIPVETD
Caspase-8 (Homo sapiens), sequence (Q14790 385-479 limits assumed): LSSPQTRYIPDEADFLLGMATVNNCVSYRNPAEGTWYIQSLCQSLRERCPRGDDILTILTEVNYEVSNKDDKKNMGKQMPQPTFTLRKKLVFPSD

SMILES: C=C1C=CC(=O)OC1/C=C/C=C/C (centres undefined)
Activity [1]: inactive

SMILES: C=C1C=C(CCC(=O)OC)C(=O)OC1/C=C/C=C/C (centres undefined)
Activity [1]: inactive

SMILES: C=C1C=C(CCC(=O)OC)C(=O)OC1CCCCC (centres undefined)
Activity [1]: inactive

Activity [2]: inactive
Activity [3]: inactive
Activity [6]: inactive
Activity [10]: inactive
SMILES: C=C1C=C(CCC(=O)O)C(=O)OC1/C=C/C=C/C (centres undefined)
Activity [4]: inactive
Activity [5]: inactive
Activity [7]: inactive
Activity [8]: Dose-dependent effect
Activity [9]: Active
Activity [11]: inactive
Activity [12]: Dose-dependent effect

SMILES: C=C1C=CC(=O)OC1CCCCC (centres undefined)
Activity [1]: inactive

SMILES: C=C1C=C(CCC(=O)O)C(=O)OC1/C=C/C=CC (centres undefined)
Activity [1]: Active

SMILES: Cc1c(C)c2c(c(C)c1O)CC[C@@](C)(CCC[C@H](C)CCC[C@H](C)CCCC(C)C)O2
Activity [4]: Active
Activity [11]: Active

SMILES: C=C1C=CC(=O)OC1/C=C/CCC (centres undefined)
Activity [1]: inactive
